These results are taken from paper PMC3589821 (Biochemistry, 2013).

What is called Km is the concentration of substrate that gives half-maximal velocity.

Substitutions are numbered along the chain they refer to.

Experiment [1] deals with T1, Ath α-DOX (Arabidopsis thaliana, UniProt Q9SGH6).
T1 sequence (Q9SGH6 1-639): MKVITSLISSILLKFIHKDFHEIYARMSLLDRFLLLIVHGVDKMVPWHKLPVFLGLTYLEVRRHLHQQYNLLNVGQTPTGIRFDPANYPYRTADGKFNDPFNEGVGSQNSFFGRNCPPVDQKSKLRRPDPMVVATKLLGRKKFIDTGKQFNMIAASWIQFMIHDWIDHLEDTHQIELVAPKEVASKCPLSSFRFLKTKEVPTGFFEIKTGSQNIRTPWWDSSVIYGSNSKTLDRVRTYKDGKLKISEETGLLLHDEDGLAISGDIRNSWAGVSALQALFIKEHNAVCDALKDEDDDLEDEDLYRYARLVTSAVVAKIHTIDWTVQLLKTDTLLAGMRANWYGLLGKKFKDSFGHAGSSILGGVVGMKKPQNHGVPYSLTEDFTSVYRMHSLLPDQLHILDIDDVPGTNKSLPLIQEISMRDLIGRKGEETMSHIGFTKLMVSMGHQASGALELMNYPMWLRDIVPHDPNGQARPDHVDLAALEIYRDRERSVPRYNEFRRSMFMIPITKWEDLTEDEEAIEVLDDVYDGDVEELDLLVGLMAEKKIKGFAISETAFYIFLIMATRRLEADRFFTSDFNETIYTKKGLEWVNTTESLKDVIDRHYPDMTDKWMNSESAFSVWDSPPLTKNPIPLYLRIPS
As to the kind of experiment: oxygen electrode, oxygenase activity. It is filed as biochemical. Particulars: co-substrate O2. An outline of the steps:
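Codon-optimized Ath α-DOX (wild type or point mutants) was expressed in E. coli M15 with 1mM IPTG and 250μM δ-aminolevulinic acid at 23°C for 16 h. It was solubilized in 0.7% C10M, purified by IMAC and size exclusion, and dialyzed a week in 20mM TRIS pH 8.0, 150mM NaCl, 0.2% C10M to remove imidazole. O2 consumption was followed by oxygen electrode with αLA, LA or OA substrates. KM values came from triplicate measurements.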

For experiment [2], the target named is T2, Ath α-DOX (Arabidopsis thaliana, UniProt Q9SGH6, H318Q).
T2 sequence (Q9SGH6 1-639 H318Q): T1 sequence (Q9SGH6 1-639) with H318Q
As to the kind of experiment: oxygen electrode, oxygenase activity. It is filed as biochemical. Particulars: co-substrate O2.

The target in experiment [3] is T1, Ath α-DOX. As to the kind of experiment: X-ray crystal structure, […] Å. Format: binding. The conditions noted are these: iron liganded to His-389; water as sixth ligand; pH 8.0.
Experiment [4] deals with T1, Ath α-DOX. As to the kind of experiment: oxygen electrode, oxygenase activity. It is filed as biochemical. Particulars: 1 mM imidazole, 60 min preincubation.

With `CCCCC/C=C\C/C=C\CCCCCCCC(=O)O` [LA, linoleic acid], the Michaelis constant (Km) at Ath α-DOX [1] turned out to be 23 ± 2 µM; at Ath α-DOX [2] it was 18.2 ± 2.4 µM. `CCCCCCCC/C=C\CCCCCCCC(=O)O` [OA, oleic acid]: the Km at Ath α-DOX [1] came out at 15 ± 1.9 µM. As for `C=CC1=C(C)C2=Cc3c(C=C)c(C)c4[n]3[Fe+][n]3c(c(C)c(CCC(=O)O)c3=CC3=NC(=C4)C(C)=C3CCC(=O)O)=CC1=N2` [heme], at Ath α-DOX [3], the “X-ray crystal structure, 1.70 Å” value was “The heme is liganded to the side chain of His-389”.

Turning to `c1c[nH]cn1` [imidazole], the “% reduction in activity at 1 mM” value at Ath α-DOX [4] came to 50%.

For the compound `CC/C=C\C/C=C\C/C=C\CCCCCCCC(=O)O` [αLA, α-linolenic acid], on Ath α-DOX [1], the Km was 36 ± 3.2 µM.
